Experimental data reported in ChEMBL document CHEMBL3351414, “Novel 9'-substituted-noscapines: synthesis with Suzuki cross-coupling, structure elucidation and biological evaluation” (Eur J Med Chem, 2014).
Activity calls are given as the source filed them. No cut-off for these calls is given here.

Tests used:
PBL [1] = assay: Cytotoxicity against PHA-stimulated human PBLs assessed as reduction in cell growth; assay type: cell-based
In short: (§1)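 Peripheral blood lymphocytes from healthy donors, tested either resting (no PHA) or PHA-stimulated. Value is the concentration reducing cell growth by 50%, mean ± SEM of three separate experiments.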

Tubulin = Tubulin (Bos taurus, UniProt Q6B856+Q862L2+Q862F3); assay: Inhibition of bovine brain tubulin assessed as extent of assembly preincubated for 15 mins by turbidimetry
In short: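 Bovine brain tubulin at 10 µM (1.0 mg/mL) in 0.8 M monosodium glutamate pH 6.6 with 4% DMSO and varying compound was preincubated 15 min at 30 °C, then chilled. GTP was added to 0.4 mM final and the temperature jumped from 0 to 30 °C. Turbidity was followed at 350 nm, scoring either maximum rate or extent of assembly at 20 min.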

HeLa [2] = assay: Effect on cell morphology in human HeLa cells assessed as disorganization of actin filament at 25 uM after 24 hrs by confocal microscopy relative to control; assay type: functional, cell-based
In short: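 After 24 h at 25 µM, HeLa cells were stained with anti-PCM1 and Alexa-conjugated secondary antibody, with phalloidin-tetramethylrhodamine B for actin and DAPI for nuclei. Cells were imaged by confocal microscopy at 60×.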

HeLa [3] = assay: Cell cycle arrest in human HeLa cells assessed as accumulation at G2/M phase after 24 hrs by flow cytometry; assay type: functional, cell-based
In short: (§2)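 5×10^5 HeLa or Jurkat cells exposed to graded compound concentrations for 24 h. Cells were fixed in ice-cold 70% ethanol, lysed with RNase A/0.1% Triton X-100 buffer and stained with propidium iodide. DNA content was read by flow cytometry. Phase percentages are mean ± SEM of three independent experiments.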

Jurkat [4] = assay: Cell cycle arrest in human Jurkat cells assessed as accumulation at G2/M phase after 24 hrs by flow cytometry; assay type: functional, cell-based; in short: as §2
HeLa [5] = assay: Cell cycle arrest in human HeLa cells assessed as accumulation at G2/M phase at 10 to 25 uM after 24 hrs by flow cytometry; assay type: functional, cell-based; in short: as §2
HeLa [6] = assay: Induction of apoptosis in human HeLa cells assessed as viable cells at 25 uM after 24 hrs using Annexin-V/PI staining by flow cytometry (reference value: 86.7 %); assay type: functional; settings: read-out: Activity
HeLa [7] = assay: Induction of apoptosis in human HeLa cells assessed as early apoptotic cells at 25 uM after 24 hrs using Annexin-V/PI staining by flow cytometry (reference value: 5.26 %); assay type: functional
HeLa [8] = assay: Induction of apoptosis in human HeLa cells assessed as late apoptotic cells at 25 uM after 24 hrs using Annexin-V/PI staining by flow cytometry (reference value: 4.31 %); assay type: functional
HeLa [9] = assay: Induction of apoptosis in human HeLa cells assessed as late necrotic cells at 25 uM after 24 hrs using Annexin-V/PI staining by flow cytometry (reference value: 3.70 %); assay type: functional
HeLa [10] = assay: Induction of apoptosis in human HeLa cells after 24 to 48 hrs using Annexin-V/PI staining by flow cytometry; assay type: functional, cell-based
HeLa [11] = assay: Induction of apoptosis in human HeLa cells at 6.2 to 50 uM using Annexin-V/PI staining by flow cytometry; assay type: functional, cell-based; settings: TDE = time-dependent effect
HeLa [12] = assay: Induction of apoptosis in human HeLa cells assessed as mitochondrial membrane depolarization after 24 to 48 hrs using JC-1 staining-based fluorescence assay; assay type: functional, cell-based
In short: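 Mitochondrial membrane potential was read with the JC-1 dye in HeLa cells after 24 or 48 h at graded concentrations. Data are mean ± SEM of three independent experiments.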

HeLa [13] = assay: Induction of apoptosis in human HeLa cells assessed as ROS production at 6.2 to 50 uM after 24 to 48 hrs using H2-DCFDA -based flow cytometry relative to control; assay type: functional, cell-based
In short: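 HeLa cells incubated 24 or 48 h at the indicated concentrations, stained with H2-DCFDA and analysed by flow cytometry. Data are mean ± SEM of three independent experiments.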

HeLa [14] = assay: Induction of apoptosis in human HeLa cells assessed as caspase 3 cleavage at 25 uM after 24 to 48 hrs by Western blot analysis; assay type: functional, cell-based
In short: (§3)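 HeLa cells treated 24 or 48 h at 25 µM, then lysed. 20 µg protein per lane was run on SDS-PAGE and transferred to PVDF. Membranes were probed 2 h at room temperature for cleaved caspase-9, caspase-3, cleaved PARP, Bcl-2, Mcl-1 or Bax, with peroxidase secondary antibody and ECL. β-Actin reprobe served as loading control.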

HeLa [15] = assay: Induction of apoptosis in human HeLa cells assessed as caspase 9 cleavage at 25 uM after 24 to 48 hrs by Western blot analysis; assay type: functional, cell-based; in short: as §3
HeLa [16] = assay: Induction of apoptosis in human HeLa cells assessed as PARP cleavage at 25 uM after 24 to 48 hrs by Western blot analysis; assay type: functional, cell-based; in short: as §3
HeLa [17] = assay: Induction of apoptosis in human HeLa cells assessed as reduction in Bcl-2 expression at 25 uM after 24 hrs by Western blot analysis; assay type: functional, cell-based; in short: as §3
HeLa [18] = assay: Induction of apoptosis in human HeLa cells assessed as reduction in Bcl-2 expression at 25 uM after 48 hrs by Western blot analysis; assay type: functional, cell-based; in short: as §3
HeLa [19] = assay: Induction of apoptosis in human HeLa cells assessed as reduction in Mcl-1 expression at 25 uM after 24 hrs by Western blot analysis; assay type: functional, cell-based; in short: as §3
HeLa [20] = assay: Downregulation of phosphorylated form of cdc25c protein level in human HeLa cells at 25 uM after 24 hrs by Western blot analysis; assay type: functional, cell-based
In short: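 HeLa cells treated 24 or 48 h at 25 µM, then washed in PBS and lysed 30 min on ice. 20 µg protein per lane was resolved on 7.5–15% SDS-PAGE and blotted to PVDF. Blots were probed for cyclin B, p-cdc2 Tyr15, cdc25C and γH2A.X, with β-actin reprobe as loading control and ECL detection.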

HeLa [21] = assay: Antiproliferative activity against human HeLa cells assessed as reduction in cell viability after 72 hrs by MTT assay; assay type: functional, cell-based
In short: (§4)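 Cells kept in RPMI-1640 (Jurkat, SEM, RS4;11) or DMEM (A549, HeLa, IGROV-1, HT-29) with 10% FBS plus penicillin/streptomycin. 8×10^3 cells per well were left 18 h at 37 °C in 5% CO2. Medium was then replaced with fresh medium holding graded compound concentrations from 10 mM DMSO stocks. Cells were incubated 72 h and viability read by MTT. IC50 is the mean ± SEM from dose–response curves of at least three independent experiments.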

Jurkat [22] = assay: Antiproliferative activity against human Jurkat cells assessed as reduction in cell viability after 72 hrs by MTT assay; assay type: functional, cell-based; in short: as §4
[23] = Antiproliferative activity against human SEM cells assessed as reduction in cell viability after 72 hrs by MTT assay; assay type: functional, cell-based; in short: as §4
[24] = Antiproliferative activity against human RS4:11 cells assessed as reduction in cell viability after 72 hrs by MTT assay; assay type: functional, cell-based; settings: RS4-11, 72 h; in short: as §4
CCRF-CEM = assay: Antiproliferative activity against human CEM cells assessed as reduction in cell viability after 72 hrs by MTT assay; assay type: functional, cell-based
HT-29 = assay: Antiproliferative activity against human HT-29 cells assessed as reduction in cell viability after 72 hrs by MTT assay; assay type: functional, cell-based; settings: HT-29, 72 h; in short: as §4
A549 = assay: Antiproliferative activity against human A549 cells assessed as reduction in cell viability after 72 hrs by MTT assay; assay type: functional, cell-based; settings: A549, 72 h; in short: as §4
PBL [25] = assay: Cytotoxicity against resting human PBLs assessed as reduction in cell growth; assay type: cell-based; in short: as §1

Compound | IC50 (PBL [1]) [µM] | IC50 (Tubulin) [µM] | Activity (HeLa [2]) | Activity (HeLa [3]) | Activity (Jurkat [4]) | Activity (HeLa [5]) | viability at 25 µM (HeLa [6]) [%] | Activity (HeLa [7]) [%] | Activity (HeLa [8]) [%] | Activity (HeLa [9]) [%] | Activity (HeLa [10]) | Activity (HeLa [11]) | Activity (HeLa [12]) | Activity (HeLa [13]) | Activity (HeLa [14]) | Activity (HeLa [15]) | Activity (HeLa [16]) | Activity (HeLa [17]) | Activity (HeLa [18]) | Activity (HeLa [19]) | other results
COc1ccc2c(c1OC)C(=O)O[C@@H]2[C@H]1c2c(c(-c3ccc(C)cc3)c3c(c2OC)OCO3)CCN1C | > 200 | 120 | Active | Dose-dependent effect | Dose-dependent effect | Active | 5.88 | 14.3 | 22.9 | 11.1 | Dose-dependent effect | tde | Dose-dependent effect | Active | Active | Active | Active | inactive | Active | inactive | Activity (HeLa [20]): Active; IC50 (HeLa [21]): 12.8 µM; IC50 (Jurkat [22]): 5.1 µM; IC50 [23]: 7.4 µM; IC50 [24]: 16.4 µM; IC50 (CCRF-CEM): 11.8 µM; IC50 (HT-29): 24.9 µM; IC50 (A549): 22.2 µM; IC50 (PBL [25]): > 200 µM
COc1ccc2c(c1OC)C(=O)O[C@@H]2[C@H]1c2c(c(Br)c3c(c2OC)OCO3)CCN1C | 92.2 | > 400 | Active | Dose-dependent effect | Dose-dependent effect | Active | 76.8 | 57.3 | 44.7 | 53.7 | Dose-dependent effect | tde | Dose-dependent effect | Active | Active | Active | Active | Active | Active | Active | Activity (HeLa [20]): Active; IC50 (HeLa [21]): 2.6 µM; IC50 (Jurkat [22]): 3 µM; IC50 [23]: 1.8 µM; IC50 [24]: 1.4 µM; IC50 (CCRF-CEM): 2.8 µM; IC50 (HT-29): 18.7 µM; IC50 (A549): 73.9 µM; IC50 (PBL [25]): > 200 µM
COc1ccc2c(c1OC)C(=O)O[C@@H]2[C@H]1c2c(c(C)c3c(c2OC)OCO3)CCN1C | > 200 | > 400 | Active | Dose-dependent effect | Dose-dependent effect | Active | 9.8 | 12.5 | 13.9 | 17.1 | Dose-dependent effect | tde | Dose-dependent effect | Active | Active | Active | Active | Active | Active | Active | Activity (HeLa [20]): Active; IC50 (HeLa [21]): 5.2 µM; IC50 (Jurkat [22]): 5.9 µM; IC50 [23]: 4.3 µM; IC50 [24]: 15.8 µM; IC50 (CCRF-CEM): 8.8 µM; IC50 (HT-29): 34 µM; IC50 (A549): > 100 µM; IC50 (PBL [25]): > 200 µM
